# Published values of several laboratories.
# Protocols differ between the studies behind these lines.
# FLT3: Receptor-type tyrosine-protein kinase FLT3 (FLT3, Homo sapiens, UniProt P36888)
# Aldo-keto reductase family 1 member B1: Aldo-keto reductase family 1 member B1 (Bos taurus, UniProt P16116)
# FAAH: Fatty-acid amide hydrolase 1 (FAAH, Homo sapiens, UniProt O00519)
Compound,target,test,conditions,IC50
NNC(COCc1ccccc1)c1nnnn1CCc1ccc(O)cc1 (stereo not drawn),"Endothiapepsin (EAPA, Cryphonectria parasitica, UniProt P11838)","enzyme activity, inhibitor, fluorescence",,89.3 µM
COc1cccc(-c2cccc(Nc3nccc(NC4CCCCC4)n3)c2)c1,FLT3,"enzyme activity, inhibitor",,24.5 µM
COc1ccc2c(Oc3ccc4c(C(=O)Nc5ccccc5N)cccc4c3)ccnc2c1,"Aurora kinase C (AURKC, Homo sapiens, UniProt Q9UQB9)","enzyme activity, inhibitor",,> 0.5 µM
C/C(=N/N=c1/scc(-c2ccc(Cl)cc2)n1-c1ccc(F)cc1)c1ccc2c(c1)OCCO2,Aldo-keto reductase family 1 member B1,"enzyme activity, inhibitor, absorbance",,9.63 µM
CCCOc1ccc(Nc2cc(C)nc3ccc(Cl)cc23)cc1,"Cell division protein FtsZ (Mycobacterium tuberculosis, UniProt P9WN95)","tubulin polymerisation, inhibitor",,22.7 µM
COc1ccc(S(=O)(=O)N2Cc3cc(O)c(O)cc3CC2C(=O)NO)cc1 (stereo not drawn),"Stromelysin-1 (MMP3, Homo sapiens, UniProt P08254)","enzyme activity, inhibitor",,10 µM
CCCCNc1ccnc(Nc2cccc(-c3cccnc3)c2)n1,FLT3,"enzyme activity, inhibitor",,0.123 µM
CC1=C(/C=C/C(C)=C/C=C/C(C)=C/C(=O)O)C(C)(C)CCC1,"Prothrombin (F2, Bos taurus, UniProt P00735)","enzyme activity, inhibitor, fluorescence",,223 µM
O=C1NCCc2[nH]c(-c3cccnc3)cc21,"Casein kinase I isoform delta (CSNK1D, Homo sapiens, UniProt P48730)","enzyme activity, inhibitor",,> 100 µM
COCC(C)Nc1ccnc(Nc2cccc(-c3cccnc3)c2)n1 (stereo not drawn),FLT3,"enzyme activity, inhibitor",,< 0.006 µM
COc1cccc(-n2c(-c3ccc([N+](=O)[O-])cc3)cs/c2=N/N=C\c2c[nH]c3ccccc23)c1,Aldo-keto reductase family 1 member B1,"enzyme activity, inhibitor, absorbance",,4.21 µM
CC(C)(C)n1nc(-c2ccc3nc(OC4CC4)ccc3c2)c(C(N)=O)c1N,"Calcium/calmodulin-dependent protein kinase type II subunit alpha (CAMK2A, Homo sapiens, UniProt Q9UQM7)","cell-free assay, inhibitor",,> 10 µM
O=C(Oc1nsnc1N1CCCCC1)N1CCCC1,FAAH,"enzyme activity, inhibitor",cell membranes,0.813 µM
COc1cccc(-c2cccc(Nc3nccc(NC(C)C)n3)c2)c1,FLT3,"enzyme activity, inhibitor",,6.97 µM
C/C(=N/N=c1/scc(-c2ccc(Cl)cc2)n1-c1ccccc1)c1ccc2c(c1)OCCO2,Aldo-keto reductase family 1 member B1,"enzyme activity, inhibitor, absorbance",,14.5 µM
CC(C)Nc1ccnc(Nc2cccc(-c3ccncc3)c2)n1,FLT3,"enzyme activity, inhibitor",,0.284 µM
O=[N+]([O-])c1ccc(-c2nc3ccccc3n2Cc2ccccc2)cc1,"Dihydrofolate reductase (DHFR, Homo sapiens, UniProt P00374)","enzyme activity, inhibitor",,12.3 µM
c1cc(Nc2nccc(NC3CCCCC3)n2)cc(-n2ccnc2)c1,FLT3,"enzyme activity, inhibitor",,0.016 µM
CC1Cc2ccccc2N1C(=O)NCCCCN(C)[C@@H]1Cc2cccc3[nH]c(=O)n(c23)C1 (mixture of isomers),"5-hydroxytryptamine receptor 2C (HTR2C, Homo sapiens, UniProt P28335)","ligand displacement, radioligand",,> 10 µM
CC(C)Nc1ccnc(Nc2cccc(C(C)(C)C)c2)n1,FLT3,"enzyme activity, inhibitor",,17.2 µM
O=C(Oc1nsnc1N1CCc2ccccc2C1)N1CCCCC1,FAAH,"enzyme activity, inhibitor",cell membranes,0.017 µM
